Values after ≈ are worked out from the molar mass of the structure shown.
Experiments:
[1] = test system: Trypanosoma cruzi; assay: WHO-TDR: Chagas disease; type: functional, organism-based, Homo sapiens; conditions: MRC5
Method in brief: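 Whole-organism screen of a 10,000-compound diverse library from Life Chemicals, filtered for drug-likeness and reactive groups, against intracellular amastigotes of Trypanosoma cruzi Tulahuen CL2 beta-galactosidase strain grown in MRC-5SV2 human lung fibroblast host cells. The assay followed previously published standard procedures, with a reference drug as positive control. Antiparasitic potency is reported as IC50.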

[2] = WHO-TDR: Cytotoxicity; type: toxicity, cell-based; conditions: human, MRC5 cells
[3] = test system: Schistosoma mansoni; assay: WHO-TDR: Schistosomiasis; type: functional; set-up: concentration or dose not given beside the values
Method in brief: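 Activity appears as percent inhibition and as IC50. The underlying screen tested a diverse library of 10,000 compounds, supplied by Life Chemicals, on whole larval and/or adult worms of the Puerto Rican strain of Schistosoma mansoni.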

[4] = test system: Leishmania infantum; assay: WHO-TDR: Leishmaniasis; type: functional, organism-based, Mus musculus; conditions: Macrophage
Method in brief: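 A diverse library of 10,000 compounds from Life Chemicals, filtered for drug-likeness and reactive groups, was screened against whole organisms. The targets were intracellular amastigotes of Leishmania infantum MHOM/MA(BE)/67 growing in murine peritoneal macrophages. Previously published standard procedures were followed, with a reference drug as positive control. Antiparasitic potency is given as IC50.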

[5] = test system: Plasmodium falciparum K1; assay: WHO-TDR: Malaria; type: functional, organism-based, Homo sapiens; conditions: Erythrocyte
Method in brief: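 A diverse library of 10,000 compounds from Life Chemicals, filtered for drug-likeness and reactive groups, was screened against the intra-erythrocytic Plasmodium falciparum K1 strain in human red blood cells. Previously published standard procedures were followed, with a reference drug as positive control. Antiplasmodial potency is given as IC50.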

[6] = test system: Trypanosoma brucei brucei; assay: WHO-TDR: Human African Trypanosomiasis (HAT); type: functional, organism-based; conditions: Squib-427
Method in brief: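 A diverse library of 10,000 compounds from Life Chemicals, filtered for drug-likeness and reactive groups, was screened against bloodstream forms of Trypanosoma brucei Squib 427 strain in a whole-organism assay. Previously published standard procedures were followed, with reference drugs serving as positive controls. Antiparasitic potency is given as IC50.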

[7] = test system: Onchocerca lienalis; assay: (§1) WHO-TDR: Onchocerciasis; type: functional; set-up: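 at 12.5 µM on microfilariae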
Method in brief: (§2)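 Following previously published standard procedures, with reference drugs as positive controls, a diverse Life Chemicals library was tested on whole Onchocerca ochengi or Onchocerca lienalis microfilariae. The library held 10,000 compounds filtered for drug-likeness and reactive groups. Activity is recorded both as percent inhibition and as IC50.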

[8] = test system: Brugia malayi; assay: WHO-TDR: Lymphatic Filariasis; type: functional; set-up: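 tested at 10 µM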
Method in brief: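 Following previously published standard procedures, compounds were tested on whole Brugia malayi microfilariae, with reference drugs as positive controls. They came from a diverse Life Chemicals collection of 10,000 compounds filtered for drug-likeness and reactive groups. Results appear as percent inhibition and as IC50.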

[9] = test system: Onchocerca ochengi; assay: as §1; type: functional; set-up: concentration or dose not given beside the values; method in brief: as §2;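 further: at 12.5 µM on microfilariae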

Row | Structure (SMILES) | IC50 [4] | IC50 [5] | IC50 [6] | IC50 [1] | IC50 [2] | % Inhibition [3] | % Inhibition [7] | % Inhibition [8] | % Inhibition [9]
1 | COc1ccc(S(=O)(=O)NCC(c2cccnc2)N2CCN(Cc3ccccc3)CC2)cc1C (stereo not given) | 7.47 µg/mL (≈ 15.5 µM) | 1.81 µg/mL (≈ 3.78 µM) | 5.04 µg/mL (≈ 10.5 µM) | 0.835 µg/mL (≈ 1.74 µM) | > 14.4 µg/mL | 0% | 0% | – | –
2 | O=S(=O)(NCC(c1cccnc1)N1CCN(Cc2ccccc2)CC1)c1ccc(Cl)cc1 (stereo not given) | > 14.1 µg/mL | 2.18 µg/mL (≈ 4.63 µM) | > 14.1 µg/mL | 0.633 µg/mL (≈ 1.34 µM) | > 14.1 µg/mL | 0% | 0% | – | –
3 | O=C(NCCc1csc(-c2ccccc2)n1)C1CCCC1 | > 9.01 µg/mL | > 9.01 µg/mL | 0.152 µg/mL (≈ 0.506 µM) | 0.345 µg/mL (≈ 1.15 µM) | > 9.01 µg/mL | 0% | 0% | – | –
4 | O=C(Nc1nc(-c2ccccn2)cs1)c1cc(Cl)sc1Cl | > 10.7 µg/mL | > 10.7 µg/mL | 0.182 µg/mL (≈ 0.511 µM) | 0.069 µg/mL (≈ 0.194 µM) | 3.89 µg/mL (≈ 10.9 µM) | – | 80% | – | –
5 | Cc1cccc(Nc2ccc(NCCNC(=O)Nc3ccccc3)nn2)n1 | > 10.9 µg/mL | 4.75 µg/mL (≈ 13.1 µM) | > 10.9 µg/mL | > 10.9 µg/mL | 10.4 µg/mL (≈ 28.7 µM) | 0% | – | 0% | 100%
6 | Cc1cccc(Nc2ccc(NCCNC(=O)Nc3ccc(F)cc3)nn2)n1 | > 11.4 µg/mL | 8.36 µg/mL (≈ 21.9 µM) | > 11.4 µg/mL | > 11.4 µg/mL | > 11.4 µg/mL | 0% | – | 0% | 100%
7 | Cc1ccc(S(=O)(=O)NCCNc2ccc(Nc3cccc(C)n3)nn2)c(C)c1 | 8.43 µg/mL (≈ 20.4 µM) | > 12.4 µg/mL | 4.01 µg/mL (≈ 9.71 µM) | 3.96 µg/mL (≈ 9.61 µM) | > 12.4 µg/mL | 0% | – | 0% | 100%
8 | O=C(NCCNc1ccc(Nc2ccccn2)nn1)c1cccc(C(F)(F)F)c1 | > 12.1 µg/mL | 5.09 µg/mL (≈ 12.6 µM) | 6.4 µg/mL (≈ 15.9 µM) | > 12.1 µg/mL | 10.1 µg/mL (≈ 25 µM) | 0% | – | 50% | 100%
9 | O=C(NCCNc1ccc(Nc2ccccn2)nn1)c1ccc(C(F)(F)F)cc1 | > 12.1 µg/mL | 7.28 µg/mL (≈ 18.1 µM) | 11 µg/mL (≈ 27.5 µM) | > 12.1 µg/mL | 7.71 µg/mL (≈ 19.2 µM) | 0% | – | 50% | 100%
10 | CCc1ccc(S(=O)(=O)N2CCN(c3ccc(Nc4ccccn4)nn3)CC2)cc1 | 0.412 µg/mL (≈ 0.97 µM) | 2.8 µg/mL (≈ 6.6 µM) | > 12.7 µg/mL | > 12.7 µg/mL | > 12.7 µg/mL | 0% | – | 0% | 0%
11 | O=C(c1ccc(Cl)cc1Cl)N1CCN(c2ccc(Nc3cccnc3)nn2)CC1 | > 12.9 µg/mL | 7.24 µg/mL (≈ 16.9 µM) | > 12.9 µg/mL | 3.7 µg/mL (≈ 8.63 µM) | > 12.9 µg/mL | 0% | – | 0% | 100%
12 | O=C(NCCNc1ccc(Nc2ccncc2)nn1)Nc1ccc(Cl)cc1 | > 11.5 µg/mL | > 11.5 µg/mL | > 11.5 µg/mL | > 11.5 µg/mL | > 11.5 µg/mL | 0% | – | 0% | 100%
13 | O=S(=O)(NCCNc1ccc(Nc2ccncc2)nn1)c1cc(Cl)ccc1Cl | > 13.2 µg/mL | 9.79 µg/mL (≈ 22.3 µM) | > 13.2 µg/mL | > 13.2 µg/mL | > 13.2 µg/mL | 0% | – | 0% | 100%
14 | COc1cccc(NC(=O)CSc2nc(-c3ccccc3Cl)ns2)c1 | > 11.8 µg/mL | 0.24 µg/mL (≈ 0.612 µM) | > 11.8 µg/mL | > 11.8 µg/mL | > 11.8 µg/mL | – | 6.7% | – | –

Now from value to molecule, other results behind:

Row | IC50 [4] | IC50 [5] | IC50 [6] | Structure (SMILES) | IC50 [1] | IC50 [2] | % Inhibition [3] | % Inhibition [7] | % Inhibition [8] | % Inhibition [9]
15 | > 13.8 µg/mL | 6.66 µg/mL (≈ 14.5 µM) | > 13.8 µg/mL | COc1ccccc1N1CCN(C(CNS(=O)(=O)c2cccs2)c2cccnc2)CC1 (stereo not given) | 0.559 µg/mL (≈ 1.22 µM) | > 13.8 µg/mL | 0% | 66.7% | – | –
16 | > 11.8 µg/mL | 4.98 µg/mL (≈ 12.6 µM) | 4.13 µg/mL (≈ 10.5 µM) | COc1cccc(NC(=O)NCCNc2ccc(Nc3cccc(C)n3)nn2)c1 | > 11.8 µg/mL | > 11.8 µg/mL | 0% | – | 0% | 100%
17 | > 12.1 µg/mL | 0.582 µg/mL (≈ 1.45 µM) | 4.06 µg/mL (≈ 10.1 µM) | Cc1cccc(Nc2ccc(NCCNS(=O)(=O)c3ccc(F)cc3)nn2)n1 | > 12.1 µg/mL | > 12.1 µg/mL | 0% | – | 50% | 100%
18 | 5.4 µg/mL (≈ 12.7 µM) | 2.41 µg/mL (≈ 5.65 µM) | 4.14 µg/mL (≈ 9.71 µM) | Cc1cc(C)c(S(=O)(=O)NCCNc2ccc(Nc3cccc(C)n3)nn2)c(C)c1 | 4.46 µg/mL (≈ 10.5 µM) | 6.74 µg/mL (≈ 15.8 µM) | 33.3% | – | 0% | 100%
19 | > 12.9 µg/mL | 3.4 µg/mL (≈ 7.95 µM) | 5.42 µg/mL (≈ 12.7 µM) | COc1ccc(C)cc1S(=O)(=O)NCCNc1ccc(Nc2cccc(C)n2)nn1 | > 12.9 µg/mL | > 12.9 µg/mL | 0% | – | 0% | 100%
20 | > 10.6 µg/mL | 4.32 µg/mL (≈ 12.3 µM) | > 10.6 µg/mL | O=C(NCCNc1ccc(Nc2ccccn2)nn1)c1ccc(F)cc1 | > 10.6 µg/mL | > 10.6 µg/mL | 0% | – | 0% | 100%
21 | > 11 µg/mL | > 11 µg/mL | 3.66 µg/mL (≈ 9.95 µM) | O=C(NCCNc1ccc(Nc2ccccn2)nn1)Nc1ccc(F)cc1 | > 11 µg/mL | > 11 µg/mL | 0% | – | 0% | 100%
22 | 0.367 µg/mL (≈ 0.972 µM) | > 11.3 µg/mL | > 11.3 µg/mL | Cc1cc(C)cc(NC(=O)NCCNc2ccc(Nc3ccccn3)nn2)c1 | > 11.3 µg/mL | > 11.3 µg/mL | 0% | – | 0% | 100%
23 | 0.35 µg/mL (≈ 0.971 µM) | > 10.8 µg/mL | > 10.8 µg/mL | O=C(c1ccccc1)N1CCN(c2ccc(Nc3ccccn3)nn2)CC1 | > 10.8 µg/mL | > 10.8 µg/mL | 0% | – | 0% | 0%
24 | > 11.3 µg/mL | > 11.3 µg/mL | > 11.3 µg/mL | O=C(Nc1ccccc1)N1CCN(c2ccc(Nc3ccccn3)nn2)CC1 | > 11.3 µg/mL | 11.3 µg/mL (≈ 30 µM) | 0% | – | 0% | 100%
25 | 0.414 µg/mL (≈ 0.971 µM) | > 12.8 µg/mL | > 12.8 µg/mL | COc1ccc(S(=O)(=O)N2CCN(c3ccc(Nc4ccccn4)nn3)CC2)cc1 | > 12.8 µg/mL | > 12.8 µg/mL | 16.7% | – | 0% | 0%
26 | > 12.9 µg/mL | > 12.9 µg/mL | > 12.9 µg/mL | O=C(c1ccc(C(F)(F)F)cc1)N1CCN(c2ccc(Nc3cccnc3)nn2)CC1 | 3.43 µg/mL (≈ 8.02 µM) | 7.94 µg/mL (≈ 18.5 µM) | 0% | – | 25% | 100%
27 | > 12.1 µg/mL | > 12.1 µg/mL | > 12.1 µg/mL | Cc1ccc(NC(=O)N2CCN(c3ccc(Nc4cccnc4)nn3)CC2)cc1C | > 12.1 µg/mL | > 12.1 µg/mL | 0% | – | 0% | 100%
28 | > 12.7 µg/mL | 0.716 µg/mL (≈ 1.69 µM) | > 12.7 µg/mL | Cc1ccc(S(=O)(=O)N2CCN(c3ccc(Nc4cccnc4)nn3)CC2)c(C)c1 | 3.91 µg/mL (≈ 9.21 µM) | 0.804 µg/mL (≈ 1.89 µM) | 0% | – | 0% | 100%
29 | 0.434 µg/mL (≈ 0.972 µM) | > 13.4 µg/mL | > 13.4 µg/mL | O=S(=O)(c1ccc2ccccc2c1)N1CCN(c2ccc(Nc3cccnc3)nn2)CC1 | > 13.4 µg/mL | > 13.4 µg/mL | 0% | – | 0% | 0%
30 | 0.403 µg/mL (≈ 0.972 µM) | 5.44 µg/mL (≈ 13.1 µM) | > 12.4 µg/mL | O=S(=O)(c1cccc(F)c1)N1CCN(c2ccc(Nc3cccnc3)nn2)CC1 | > 12.4 µg/mL | 0.937 µg/mL (≈ 2.26 µM) | 0% | – | 0% | 0%
31 | 0.317 µg/mL (≈ 0.971 µM) | > 9.79 µg/mL | > 9.79 µg/mL | CCCC(=O)N1CCN(c2ccc(Nc3ccncc3)nn2)CC1 | > 9.79 µg/mL | > 9.79 µg/mL | 0% | – | 0% | 0%

— ChEMBL document CHEMBL2093137, “WHO-TDR NTD Screening”
